Data taken from ChEMBL document CHEMBL1275556, “High prevalence of plasmid-mediated quinolone resistance genes qnr and aac(6')-Ib-cr in clinical isolates of Enterobacteriaceae from nine teaching hospitals in China” (2008).
Values after ≈ are worked out from the molar mass of the structure shown.

Key:
Klebsiella pneumoniae [1] = assay: Antimicrobial activity against aac(6')-Ib-cr-positive Klebsiella pneumoniae JN132T harboring qnrB gene by agar dilution method; assay type: functional
Summary of the method: (§1)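 Transconjugants were made by conjugating a qnr/aac(6')-Ib-cr donor with azide-resistant E. coli J53. Selection used Trypticase soy agar with sodium azide 150 µg/ml and sulfamethoxazole 180 µg/ml. […] MICs were read by CLSI agar dilution (M7-A7) and interpreted per M100-S17.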

Citrobacter freundii [2] = assay: Antimicrobial activity against aac(6')-Ib-cr-positive Citrobacter freundii JN1T by agar dilution method; assay type: functional
Summary of the method: (§2)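 MICs were determined by the CLSI agar dilution method (M7-A7) and interpreted against CLSI M100-S17 breakpoints.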

Klebsiella pneumoniae [3] = assay: Antimicrobial activity against aac(6')-Ib-cr-positive Klebsiella pneumoniae GZ40T harboring qnrB gene by agar dilution method
Enterobacter cloacae [4] = assay: Antimicrobial activity against aac(6')-Ib-cr-positive Enterobacter cloacae FJ63 harboring GyrA S83I, GyrA D87A, ParC S80I mutant, wild-type GyrB and qnrS genes by agar dilution method; assay type: functional
Klebsiella pneumoniae [5] = assay: Antimicrobial activity against aac(6')-Ib-cr-positive Klebsiella pneumoniae WH99T harboring qnrB gene by agar dilution method; assay type: functional; summary of the method: as §1
Enterobacter cloacae [6] = assay: Antimicrobial activity against aac(6')-Ib-cr-negative Enterobacter cloacae GZ51 harboring qnrA gene by agar dilution method; assay type: functional
Enterobacter cloacae [7] = assay: Antimicrobial activity against aac(6')-Ib-cr-negative Enterobacter cloacae SH39T harboring qnrA gene by agar dilution method; assay type: functional
Escherichia coli [8] = assay: Antimicrobial activity against aac(6')-Ib-cr-negative Escherichia coli PU12 harboring GyrA S83L mutant, wild-type GyrB, ParC and qnrS genes by agar dilution method; assay type: functional; summary of the method: as §2
Citrobacter freundii [9] = assay: Antimicrobial activity against aac(6')-Ib-cr-positive Citrobacter freundii JS33 harboring GyrA T83I mutant, wild-type ParC, GyrB, qnrA and qnrB genes by agar dilution method; assay type: functional; summary of the method: as §2
Citrobacter freundii [10] = assay: Antimicrobial activity against aac(6')-Ib-cr-positive Citrobacter freundii PU55 harboring GyrA T83I, ParC S80I mutant, wild-type GyrB, qnrA genes by agar dilution method; assay type: functional; summary of the method: as §2
Klebsiella pneumoniae [11] = assay: Antimicrobial activity against aac(6')-Ib-cr-positive Klebsiella pneumoniae JN41T harboring qnrB gene by agar dilution method; assay type: functional; summary of the method: as §1
Klebsiella pneumoniae [12] = assay: Antimicrobial activity against aac(6')-Ib-cr-positive Klebsiella pneumoniae GZ40 harboring GyrA S83I, ParC S80I mutant, wild-type GyrB and qnrB genes by agar dilution method; assay type: functional; summary of the method: as §2
Enterobacter cloacae [13] = assay: Antimicrobial activity against aac(6')-Ib-cr-negative Enterobacter cloacae FJ67T harboring qnrS gene by agar dilution method; assay type: functional
Klebsiella pneumoniae [14] = assay: Antimicrobial activity against aac(6')-Ib-cr-positive Klebsiella pneumoniae JN132 harboring GyrA S83I, ParC S80I mutant, wild-type GyrB and qnrB genes by agar dilution method; assay type: functional
Summary of the method: (§3)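 MICs were determined on clinical isolates by CLSI agar dilution (M7-A7) and interpreted against CLSI M100-S17 breakpoints.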

Enterobacter cloacae [15] = assay: Antimicrobial activity against aac(6')-Ib-cr-negative Enterobacter cloacae GZ51T harboring qnrA gene by agar dilution method; assay type: functional
Escherichia coli [16] = assay: Antimicrobial activity against aac(6')-Ib-cr-positive Escherichia coli FJ3 harboring GyrA S83L, ParC S80R mutant, wild-type GyrB and qnrB genes by agar dilution method; assay type: functional; summary of the method: as §2
Escherichia coli [17] = assay: Antimicrobial activity against Escherichia coli J53 harboring wild-type GyrA, ParC, GyrB genes by agar dilution method
Klebsiella pneumoniae [18] = assay: Antimicrobial activity against aac(6')-Ib-cr-negative Klebsiella pneumoniae SY22 harboring GyrA S83I, ParC S80I mutant, wild-type GyrB and qnrS genes by agar dilution method; assay type: functional; summary of the method: as §2
Citrobacter freundii [19] = assay: Antimicrobial activity against aac(6')-Ib-cr-positive Citrobacter freundii PU55T harboring wild-type GyrA, ParC, GyrB and qnrA genes by agar dilution method
Enterobacter cloacae [20] = assay: Antimicrobial activity against aac(6')-Ib-cr-negative Enterobacter cloacae GZ47 harboring qnrB and qnrS genes by agar dilution method; assay type: functional
Escherichia coli [21] = assay: Antimicrobial activity against aac(6')-Ib-cr-positive Escherichia coli FJ3T harboring wild-type GyrA, ParC, GyrB and qnrB genes by agar dilution method
Citrobacter freundii [22] = assay: Antimicrobial activity against aac(6')-Ib-cr-positive Citrobacter freundii TJ15T harboring wild-type GyrA, ParC, GyrB genes by agar dilution method; assay type: functional; summary of the method: as §2
Citrobacter freundii [23] = assay: Antimicrobial activity against aac(6')-Ib-cr-positive Citrobacter freundii JS33T harboring qnrA gene by agar dilution method; assay type: functional; summary of the method: as §2
Citrobacter freundii [24] = assay: Antimicrobial activity against aac(6')-Ib-cr-positive Citrobacter freundii JN1 harboring GyrA T83I, ParC S80I mutant, wild-type GyrB and qnrA genes by agar dilution method; assay type: functional; summary of the method: as §2
Enterobacter cloacae [25] = assay: Antimicrobial activity against aac(6')-Ib-cr-negative Enterobacter cloacae FJ61 harboring GyrA S83I, GyrA D87A, ParC S80I mutant, wild-type GyrB and qnrS genes by agar dilution method; assay type: functional
Enterobacter cloacae [26] = assay: Antimicrobial activity against aac(6')-Ib-cr-negative Enterobacter cloacae FJ61T harboring qnrS gene by agar dilution method; assay type: functional
Klebsiella pneumoniae [27] = assay: Antimicrobial activity against aac(6')-Ib-cr-negative Klebsiella pneumoniae SY22T harboring qnrS gene by agar dilution method; assay type: functional; summary of the method: as §2
Escherichia coli [28] = assay: Antimicrobial activity against aac(6')-Ib-cr-negative Escherichia coli PU12T harboring wild-type GyrA, GyrB, ParC and qnrS genes by agar dilution method; assay type: functional; summary of the method: as §2
Klebsiella pneumoniae [29] = assay: Antimicrobial activity against aac(6')-Ib-cr-positive Klebsiella pneumoniae WH99 harboring wild-type GyrA, ParC, GyrB and qnrB genes by agar dilution method; assay type: functional; summary of the method: as §3
Enterobacter cloacae [30] = assay: Antimicrobial activity against aac(6')-Ib-cr-negative Enterobacter cloacae WH42T harboring qnrA gene by agar dilution method; assay type: functional
Citrobacter freundii [31] = assay: Antimicrobial activity against aac(6')-Ib-cr-negative Citrobacter freundii JN64T harboring qnrA gene by agar dilution method; assay type: functional; summary of the method: as §2
Enterobacter cloacae [32] = assay: Antimicrobial activity against aac(6')-Ib-cr-negative Enterobacter cloacae FJ67 harboring […] and qnrS genes by agar dilution method; assay type: functional
Klebsiella pneumoniae [33] = assay: Antimicrobial activity against aac(6')-Ib-cr-positive Klebsiella pneumoniae SY26T harboring wild-type GyrA, ParC, GyrB and qnrB genes by agar dilution method; assay type: functional
Summary of the method: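 Transconjugants were made by conjugating a qnr/aac(6')-Ib-cr donor with azide-resistant E. coli J53. MICs were read by CLSI agar dilution (M7-A7) and interpreted per M100-S17.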

Citrobacter freundii [34] = assay: Antimicrobial activity against aac(6')-Ib-cr-positive Citrobacter freundii TJ15 harboring GyrA T83I, ParC S80I mutant, wild-type GyrB, qnrB genes by agar dilution method; assay type: functional; summary of the method: as §2
Enterobacter cloacae [35] = assay: Antimicrobial activity against aac(6')-Ib-cr-negative Enterobacter cloacae WH42 harboring wild-type GyrA, ParC, GyrB and qnrA genes by agar dilution method; assay type: functional
Enterobacter cloacae [36] = assay: Antimicrobial activity against aac(6')-Ib-cr-negative Enterobacter cloacae SH39 harboring GyrA S83I, ParC S80I mutant, wild-type GyrB and qnrA genes by agar dilution method; assay type: functional
Klebsiella pneumoniae [37] = assay: Antimicrobial activity against aac(6')-Ib-cr-positive Klebsiella pneumoniae JN41 harboring GyrA S83I, ParC S80I mutant, wild-type GyrB and qnrB genes by agar dilution method; assay type: functional; summary of the method: as §3
Enterobacter cloacae [38] = assay: Antimicrobial activity against aac(6')-Ib-cr-positive Enterobacter cloacae FJ63T harboring qnrS gene by agar dilution method; assay type: functional
Klebsiella pneumoniae [39] = assay: Antimicrobial activity against aac(6')-Ib-cr-positive Klebsiella pneumoniae SY26 harboring GyrA S83I, ParC S80I mutant, wild-type GyrB and qnrB genes by agar dilution method; assay type: functional; summary of the method: as §3
Citrobacter freundii [40] = assay: Antimicrobial activity against aac(6')-Ib-cr-negative Citrobacter freundii JN64 harboring GyrA T83I, wild-type ParC, GyrB and qnrA genes by agar dilution method; assay type: functional; summary of the method: as §2
Enterobacter cloacae [41] = assay: Antimicrobial activity against aac(6')-Ib-cr-negative Enterobacter cloacae GZ47T harboring qnrB gene by agar dilution method; assay type: functional

SMILES: CO[C@@]1(NC(=O)Cc2cccs2)C(=O)N2C(C(=O)O)=C(COC(N)=O)CS[C@@H]21 [CEFOXITIN]
- MIC (Klebsiella pneumoniae [1]): 64 µg/mL (≈ 150 µM)
- MIC (Citrobacter freundii [2]): 2 µg/mL (≈ 4.68 µM)
- MIC (Klebsiella pneumoniae [3]): 2 µg/mL (≈ 4.68 µM)
- MIC (Enterobacter cloacae [4]): 256 µg/mL (≈ 599 µM)
- MIC (Klebsiella pneumoniae [5]): 64 µg/mL (≈ 150 µM)
- MIC (Enterobacter cloacae [6]): > 256 µg/mL
- MIC (Enterobacter cloacae [7]): 4 µg/mL (≈ 9.36 µM)
- MIC (Escherichia coli [8]): 4 µg/mL (≈ 9.36 µM)
- MIC (Citrobacter freundii [9]): > 256 µg/mL
- MIC (Citrobacter freundii [10]): > 256 µg/mL
- MIC (Klebsiella pneumoniae [11]): 2 µg/mL (≈ 4.68 µM)
- MIC (Klebsiella pneumoniae [12]): 32 µg/mL (≈ 74.9 µM)
- MIC (Enterobacter cloacae [13]): 4 µg/mL (≈ 9.36 µM)
- MIC (Klebsiella pneumoniae [14]): 64 µg/mL (≈ 150 µM)
- MIC (Enterobacter cloacae [15]): 4 µg/mL (≈ 9.36 µM)
- MIC (Escherichia coli [16]): 8 µg/mL (≈ 18.7 µM)
- MIC (Escherichia coli [17]): 2 µg/mL (≈ 4.68 µM)
- MIC (Klebsiella pneumoniae [18]): 8 µg/mL (≈ 18.7 µM)
- MIC (Citrobacter freundii [19]): 2 µg/mL (≈ 4.68 µM)
- MIC (Enterobacter cloacae [20]): 256 µg/mL (≈ 599 µM)
- MIC (Escherichia coli [21]): 2 µg/mL (≈ 4.68 µM)
- MIC (Citrobacter freundii [22]): 64 µg/mL (≈ 150 µM)
- MIC (Citrobacter freundii [23]): 2 µg/mL (≈ 4.68 µM)
- MIC (Citrobacter freundii [24]): > 256 µg/mL
- MIC (Enterobacter cloacae [25]): 256 µg/mL (≈ 599 µM)
- MIC (Enterobacter cloacae [26]): 4 µg/mL (≈ 9.36 µM)
- MIC (Klebsiella pneumoniae [27]): 4 µg/mL (≈ 9.36 µM)
- MIC (Escherichia coli [28]): 4 µg/mL (≈ 9.36 µM)
- MIC (Klebsiella pneumoniae [29]): 256 µg/mL (≈ 599 µM)
- MIC (Enterobacter cloacae [30]): 2 µg/mL (≈ 4.68 µM)
- MIC (Citrobacter freundii [31]): 8 µg/mL (≈ 18.7 µM)
- MIC (Enterobacter cloacae [32]): > 256 µg/mL
- MIC (Klebsiella pneumoniae [33]): 16 µg/mL (≈ 37.4 µM)
- MIC (Citrobacter freundii [34]): 256 µg/mL (≈ 599 µM)
- MIC (Enterobacter cloacae [35]): > 256 µg/mL
- MIC (Enterobacter cloacae [36]): > 256 µg/mL
- MIC (Klebsiella pneumoniae [37]): 4 µg/mL (≈ 9.36 µM)
- MIC (Enterobacter cloacae [38]): 4 µg/mL (≈ 9.36 µM)
- MIC (Klebsiella pneumoniae [39]): 256 µg/mL (≈ 599 µM)
- MIC (Citrobacter freundii [40]): > 256 µg/mL
- MIC (Enterobacter cloacae [41]): 32 µg/mL (≈ 74.9 µM)
